Compound activity (PubChem BioAssay)
Rows were chosen to be rich in hits. Some 1.6% of all compounds tested hit in one or more screens of this group.
C8 TRAIL sens – caspase-8 TRAIL sensitization. hit rate 1% among 360,000. NB7+C8 cells + TRAIL, ATPlite viability luminescence. inhibition (viability loss, TRAIL sensitization), % at 10 µM;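 active means compounds causing at least 50% loss of cell viability in the single-dose screen, relative to plate controls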
FLuc stim CS – firefly luciferase counter-screen for stimulation assays. ATPlite luciferase biochemical, luminescence, 10 min; 0 = ATP-free wells, 1 = DMSO control. activation factor at 10 µM. P08659. 200,000 tested, under 10 active;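 active means luciferase activation factor, scaled between plate controls, of at least 2 with compound at 10 µM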
Target sequence (P08659 whole entry, looked up): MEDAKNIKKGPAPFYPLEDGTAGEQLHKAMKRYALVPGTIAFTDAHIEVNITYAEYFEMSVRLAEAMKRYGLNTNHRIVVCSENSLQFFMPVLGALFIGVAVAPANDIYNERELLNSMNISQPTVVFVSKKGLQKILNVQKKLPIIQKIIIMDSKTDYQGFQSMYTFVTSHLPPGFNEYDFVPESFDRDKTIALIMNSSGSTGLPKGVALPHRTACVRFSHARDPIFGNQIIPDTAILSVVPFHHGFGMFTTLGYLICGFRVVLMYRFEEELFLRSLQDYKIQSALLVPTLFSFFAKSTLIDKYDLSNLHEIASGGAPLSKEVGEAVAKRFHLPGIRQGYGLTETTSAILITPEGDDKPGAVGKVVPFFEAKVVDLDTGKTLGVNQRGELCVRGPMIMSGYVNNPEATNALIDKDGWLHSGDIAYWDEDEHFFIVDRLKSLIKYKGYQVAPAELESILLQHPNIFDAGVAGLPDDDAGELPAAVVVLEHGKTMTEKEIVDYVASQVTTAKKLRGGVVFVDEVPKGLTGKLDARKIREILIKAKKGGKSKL
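System: Luciferase/luciferin detection reagent, cell-free biochemical luciferase assay | Medium: PBS buffer for ATP | Dosing: Test compounds dosed from 2 mM stocks in 100% DMSO | Timing: 10 min at ambient temperature | Signal: Luminescence measurement of luciferase light output | Evaluation: Luciferase activation, seen as luminescence increase over controls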
FLuc inh counter – Photinus pyralis luciferase inhibition counter-screen; P08659; ATPLite firefly luciferase biochemical luminescence, 10 min; inhibition, % at 10 µM; hit rate 1.5% among 200,000; AID 1006;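 active means inhibition above about 50% when tested at 10 µM, limit read from the data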
PPC-1+TRAIL kill – compounds killing PPC-1 cancer cells with TRAIL present (potentiator screen, no TRAIL-free arm) | PPC-1 cells + TRAIL, ATPLite viability luminescence | cell killing (% activity), % at 4 µM or 5 µM | hit rate 0.41% among 220,000 | AID 1443;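 active means cell killing above 50% in the first pass at 4 µM, then a duplicate retest at 5 µM averaging 50% or more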;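 further: plate controls were cells with TRAIL plus DMSO for no effect and medium-only wells lacking cells for full effect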
PPC-1 tox – kills PPC-1 cells. shares compounds with PPC-1+TRAIL kill. PPC-1 viability, ATPlite luminescence, overnight. cytotoxicity, % at 5 µM. hit rate 50% among 1,200;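 active means reconfirmed compounds whose average cytotoxicity reaches 50% or more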;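 further: 0% = DMSO-treated cells and 100% = wells holding medium but no cells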
An asterisk follows results filed as active.

How did CNCC(O)c1cc(OCc2ccccc2)c(OCc2ccccc2)cc1F (stereo not given) do in these assays?
C8 TRAIL sens: 18

Results for O=C(O)C(Br)CBr (stereo not given) ?
C8 TRAIL sens: 3

How did O=c1c2ccccc2[se]n1-c1ccccc1 do in these assays?
C8 TRAIL sens: -9; FLuc stim CS: 0; FLuc inh counter: 96*; PPC-1+TRAIL kill: 21

How did O=C(O)CCn1cc(C=C2C(=O)NC(=O)NC2=O)c(-c2cc3ccccc3oc2=O)n1 do in these assays?
C8 TRAIL sens: -4; FLuc stim CS: 1; FLuc inh counter: -4; PPC-1+TRAIL kill: 27

What do the screens show for `O=C1NCN(c2ccccc2)C12CCN(C(c1ccnc3ccccc13)c1nnnn1-c1ccc3c(c1)OCCO3)CC2` (stereo not given)?
C8 TRAIL sens: -3

How did CCCCCCCCCOc1ccc2[nH]cc(CCN)c2c1 do in these assays?
FLuc stim CS: 1; FLuc inh counter: -1; PPC-1+TRAIL kill: 61*

How did CCOC(=O)[C@]12Cc3cc(C)ccc3[C@H]1N(C1CCCCC1)C(=O)c1ccccc12 do in these assays?
C8 TRAIL sens: 92*

How did COc1ccc(/C=N\N=C(N)N)cc1 do in these assays?
C8 TRAIL sens: -2; FLuc stim CS: 1; FLuc inh counter: -1; PPC-1+TRAIL kill: 12

Results for COc1ccc(-[n+]2c(-c3ccccc3)cc(-c3ccc(C)cc3)cc2-c2ccccc2)cc1 ?
C8 TRAIL sens: 57*

What do the screens show for `CC(=O)OC1CCC2(C)C(=CC(=O)C3C2CCC2(C)C(OC(C)=O)CCC32)C1` (stereo not given)?
C8 TRAIL sens: -14

Results for C=CCn1c(O)c(C(CC)=NCc2ccc3c(c2)OCO3)c(=O)[nH]c1=O ?
C8 TRAIL sens: 11; PPC-1+TRAIL kill: 2

Results for CCN1CCN(c2nc3c(c(=O)[nH]2)CCCC3)CC1 ?
C8 TRAIL sens: -1; FLuc stim CS: 1.1; FLuc inh counter: -8; PPC-1+TRAIL kill: 0

What do the screens show for `COc1ccc(OC)c(-n2c(O)c(C=Nc3c(C)n(C)n(-c4ccccc4)c3=O)c(=O)[nH]c2=S)c1`?
C8 TRAIL sens: -2; PPC-1+TRAIL kill: 7

Results for NC(N)=N/N=C/c1ccc(N(c2ccccc2)c2ccccc2)cc1 ?
C8 TRAIL sens: 69*

What do the screens show for `CCN1C[C@]2(COC(=O)c3ccccc3N)CC[C@H](OC)C34[C@@H]5C[C@H]6[C@H](OC)[C@@H]5[C@](O)(C[C@@H]6OC)[C@@](O)([C@H]13)[C@@H](OC)[C@@H]42`?
C8 TRAIL sens: 24

Results for CC(C)N(C(=O)CCl)c1ccccc1 ?
C8 TRAIL sens: 91*

Results for COC(=O)C1CN(C#N)N(c2ccc(Cl)cc2)C12c1ccccc1-c1ccccc12 (stereo not given) ?
C8 TRAIL sens: 91*; FLuc stim CS: 1; FLuc inh counter: 0; PPC-1+TRAIL kill: 17

Results for C=C1C(=O)OC2CC(C)C3C=CC(=O)C3(C)C(O)C12 (stereo not given) ?
C8 TRAIL sens: 86*

Results for COC(=O)C1=C(c2ccc(F)cc2OCc2ccccc2)C[C@@H]2CC[C@H]1N2C(=O)NCc1ccc([N+](=O)[O-])cc1 ?
C8 TRAIL sens: 23

How did C[C@]12CC[C@H](O)C[C@H]1CC[C@@H]1[C@@H]2CC[C@]2(C)[C@@H](C3=CC(=O)OC3)CC[C@]12O do in these assays?
C8 TRAIL sens: 37

Results for CCOC(=O)C(O)(c1ccc(N(C)C(=O)COc2ccccc2)cc1)C(F)(F)F (stereo not given) ?
C8 TRAIL sens: -8

How did CN1/C(=C\C=Nc2ccccc2)C(C)(C)c2ccccc21 do in these assays?
C8 TRAIL sens: 3; FLuc stim CS: 1.1; FLuc inh counter: -8; PPC-1+TRAIL kill: 13

What do the screens show for `COc1ccc(CC2C(=O)NC(C)C(=O)N(C)C3C(=O)N(C)C(Cc4ccc(O)c(c4)Oc4ccc(cc4)C3O)C(=O)NC(C)C(=O)NC(C)C(=O)N2C)cc1` (stereo not given)?
C8 TRAIL sens: 66*

Results for CC(O)C1C=CC=CC(=O)OC2CC3OC4C5OC5(C)C(O)CC4(COC(=O)C(O)C(C)CCO1)C2(C)C31CO1 (stereo not given) ?
C8 TRAIL sens: 62*

Results for CCOC(=O)C(=CNc1ccc(C(O)(C(=O)OCC)C(F)(F)F)cc1C)C(=O)OCC (stereo not given) ?
C8 TRAIL sens: 73*; FLuc stim CS: 1.1; FLuc inh counter: -8; PPC-1+TRAIL kill: 10

What do the screens show for `CCOP(=O)(NC(C)C)Oc1ccc(SC)c(C)c1` (stereo not given)?
C8 TRAIL sens: 2

What do the screens show for `CNC(C(=O)c1ccccc1)C(OC)c1ccc(C)cc1` (stereo not given)?
C8 TRAIL sens: 9; FLuc stim CS: 1.1; FLuc inh counter: -8; PPC-1+TRAIL kill: 1

Results for CN(C)C(=O)O/N=C(\N)COc1ccc(C(C)(C)C)cc1 ?
C8 TRAIL sens: 90*; PPC-1+TRAIL kill: 21

Results for COc1ccc(C(CC(=O)N2CCC3(CC2)OCCO3)NS(=O)(=O)c2ccc(OC)cc2)cc1 (stereo not given) ?
C8 TRAIL sens: 1; FLuc stim CS: 1.1; FLuc inh counter: -7; PPC-1+TRAIL kill: 54*

Results for CN(C)c1ccc(/C=C/[N+](=O)[O-])cc1 ?
C8 TRAIL sens: 17; FLuc stim CS: 1; FLuc inh counter: 0; PPC-1+TRAIL kill: 9

Results for CC1=CC2OC3CC4OC(=O)C=CC=CC(C(C)O)OCC(O)C5(C)OC5C(=O)OCC2(CC1O)C4(C)C31CO1 (stereo not given) ?
C8 TRAIL sens: 67*

How did CC(C)N1CCN(Cc2ccc3c(c2)OCCO3)CC1CCO (stereo not given) do in these assays?
C8 TRAIL sens: -6; FLuc stim CS: 1.1; FLuc inh counter: -5; PPC-1+TRAIL kill: -9; PPC-1 tox: -6

Results for COc1ccc(Oc2cc(NC(=O)c3nn(C)cc3[N+](=O)[O-])cc([N+](=O)[O-])c2)cc1 ?
C8 TRAIL sens: 88*; FLuc stim CS: 1.1; FLuc inh counter: -10; PPC-1+TRAIL kill: 23

What do the screens show for `Cc1cc(C=C2C(=O)NC(=S)NC2=O)c(C)n1C1CCCC1`?
C8 TRAIL sens: -2; FLuc stim CS: 0.2; FLuc inh counter: 77*; PPC-1+TRAIL kill: 16

Results for CCOC(=O)C(O)(c1ccc(NC(=O)c2ccc(Cl)c(Cl)c2)cc1)C(F)(F)F (stereo not given) ?
C8 TRAIL sens: -9; PPC-1+TRAIL kill: -12
